Laboratory results taken from PubChem BioAssay AID624316 (Broad Institute, 2012).
Where “and” joins values, the source holds several entries; their conditions need not be identical. Equal entries are not always repeated. Calls of active or inactive are those of the source.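 The calls were made as follows: active = compounds lowering reporter light with a fitted AC50 at or below twice their top valid dose; inconclusive = flat partial inhibition or an unreliable curve fit; inactive = the rest.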

Tested on: SK-MEL-5 TRPM1 promoter luciferase reporter, 24 h
Assay: TRPM1 promoter luciferase signal reduction, dose response, MITF inhibitor project, cell-based, SK-MEL-5, dry powder samples, set 4 (AID 624316)
How it was run: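 incubation = compound added 24 h post-plating, 24 h exposure at 37 °C | test system = SK-MEL-5 melanoma line stably carrying TRPM1 promoter–luciferase reporter | medium = phenol-red-free DMEM, 10% FBS | dosing = compounds pinned into wells as DMSO solutions | technique = luciferase luminescence with SteadyGlo, 5 min room temperature | benchmarks = parthenolide as positive control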

`COc1ccc(C2=C(NC(=O)c3ccccc3OC)C(=O)c3ccccc3C2=O)cc1` showed an AC50 of 15.7 µM.

`CC(=O)NC1=C(c2cccc(Cl)c2)C(=O)c2ccccc2C1=O` gave an AC50 of 3.93 µM.

With `C=CCNC1=C(NS(=O)(=O)c2ccc(Br)cc2)C(=O)c2ccccc2C1=O` the AC50 was 7.27 µM.

For `O=C1C(Nc2ccccc2)=C(N2CCSCC2)C(=O)c2ccccc21`, the AC50 was 7.75 µM.

In the case of `COc1ccc(C2=C(NC(=O)c3cccc(OC)c3)C(=O)c3ccccc3C2=O)cc1`, the AC50 is reported as 11.4 µM.

`CC(=O)NC1=C(c2ccc(Cl)cc2)C(=O)c2ccccc2C1=O` gave an AC50 of 5.17 µM.

`O=C(NC1=C(c2ccc(OC(F)(F)F)cc2)C(=O)c2ccccc2C1=O)c1ccccc1F` gave an AC50 of 17.1 µM.

`CN1CCN(C2=C(NS(=O)(=O)c3ccccc3)C(=O)c3ccccc3C2=O)CC1` gave an AC50 of 0.614 µM.

Molecule `CCN1CCN(C2=C(Nc3ccccc3)C(=O)c3ccccc3C2=O)CC1` has an AC50 of 0.689 µM.

`O=C1C(Nc2ccccc2)=C(N2CCCCC2)C(=O)c2ccccc21` was tested, and the AC50 was 2.78 µM.

Work on `C=CCNC1=C(NCCCN(CC)CC)C(=O)c2ccccc2C1=O` yielded an AC50 of 3.12 µM.

With `O=C1C(Nc2ccccc2)=C(N2CCOCC2)C(=O)c2ccccc21` the AC50 was 5.81 µM and 4.63 µM.

With `C[C@@H](NC1=C(Nc2ccccc2)C(=O)c2ccccc2C1=O)c1ccccc1` the AC50 was 9.76 µM.

For `CCN(CC)CCNC1=C(Nc2ccccc2)C(=O)c2ccccc2C1=O`, the AC50 was 1.66 µM.

`O=C1C(NCCCN2CCOCC2)=C(Nc2ccccc2)C(=O)c2ccccc21` gave an AC50 of 4.03 µM.

With `COc1ccc(C(=O)NC2=C(c3ccc(OC(F)(F)F)cc3)C(=O)c3ccccc3C2=O)cc1` the AC50 was 35.5 µM.

In the case of `Cc1ccc(C(=O)NC2=C(c3ccc(OC(F)(F)F)cc3)C(=O)c3ccccc3C2=O)o1`, the AC50 is reported as 15.4 µM.

With `O=C(NC1=C(N2CCOCC2)C(=O)c2ccccc2C1=O)c1ccc(Br)cc1` the AC50 was 11.3 µM.

`CC1CCN(CC(CS(=O)(=O)c2ccc([N+](=O)[O-])cc2)N2CCC(C)CC2)CC1` (stereo not drawn) was tested, and the AC50 was 4.72 µM.

In the case of `O=C(NC1=C(c2ccc(OC(F)(F)F)cc2)C(=O)c2ccccc2C1=O)c1ccccc1`, the AC50 is reported as 32 µM.

For `O=C1C(NS(=O)(=O)c2ccc(Br)s2)=C(N2CCSCC2)C(=O)c2ccccc21`, the AC50 was 20.5 µM.

`C=CCNC1=C(NCCN(CC)CC)C(=O)c2ccccc2C1=O` was tested, and the AC50 was 1.75 µM.

`COc1ccc(C(=O)NC2=C(c3ccc(OC)cc3)C(=O)c3ccccc3C2=O)cc1` showed an AC50 of 8.59 µM.

`COc1ccc(C2=C(NC(C)=O)C(=O)c3ccccc3C2=O)cc1` showed an AC50 of 5.44 µM.

For `CCN1CCN(C2=C(NS(=O)(=O)c3ccc(Br)cc3)C(=O)c3ccccc3C2=O)CC1`, the AC50 was 4.06 µM.

With `COc1ccc(C2=C(NC(=O)c3ccc(Cl)cc3)C(=O)c3ccccc3C2=O)cc1` the AC50 was 16.4 µM.

`CCN(CC)CCCCNC1=C(Nc2ccccc2)C(=O)c2ccccc2C1=O` was tested, and the AC50 was 2.87 µM.

In the case of `O=C1C(NS(=O)(=O)c2ccccc2)=C(N2CCOCC2)C(=O)c2ccccc21`, the AC50 is reported as 18.5 µM.

Molecule `CC(=O)NC1=C(c2ccccc2)C(=O)c2ccccc2C1=O` has an AC50 of 5.51 µM.

`O=C1C(NS(=O)(=O)c2ccc(Br)cc2)=C(N2CCSCC2)C(=O)c2ccccc21` was tested, and the AC50 was 9.91 µM.

Molecule `O=C(NC1=C(N2CCCCC2)C(=O)c2ccccc2C1=O)c1ccccc1` has an AC50 of 25.6 µM.

`O=C(CNc1cccc2ccccc12)N/N=C/c1ccc([N+](=O)[O-])o1` was tested, and the AC50 was 1.67 µM.

For `C=CCNC1=C(NC(=O)c2ccccc2)C(=O)c2ccccc2C1=O`, the AC50 was 11.7 µM.

`COc1cccc(C2=C(NC(=O)c3ccccc3)C(=O)c3ccccc3C2=O)c1` showed an AC50 of 13.9 µM.

With `O=C(NC1=C(N2CCSCC2)C(=O)c2ccccc2C1=O)c1ccccc1` the AC50 was 3.61 µM.

`CCN1CCN(C2=C(NC(=O)c3ccc(Br)cc3)C(=O)c3ccccc3C2=O)CC1` showed an AC50 of 0.566 µM.

`C=CCNC1=C(N2CCN(C)CC2)C(=O)c2ccccc2C1=O` was tested, and the AC50 was 3.74 µM.

With `O=C1C(NS(=O)(=O)c2ccc(Br)cc2)=C(N2CCCCC2)C(=O)c2ccccc21` the AC50 was 14.2 µM.

`O=C1C(NS(=O)(=O)c2ccc(Br)cc2)=C(N2CCN(c3ccccc3)CC2)C(=O)c2ccccc21` showed an AC50 of 17.1 µM.

In the case of `COc1ccc(C2=C(NC(=O)c3ccccc3Cl)C(=O)c3ccccc3C2=O)cc1`, the AC50 is reported as 6.21 µM.

Molecule `C=CCNC1=C(N2CCOCC2)C(=O)c2ccccc2C1=O` has an AC50 of 1.54 µM.

In the case of `O=C(NC1=C(c2ccccc2)C(=O)c2ccccc2C1=O)c1ccccc1`, the AC50 is reported as 6.77 µM.

For `O=C(NC1=C(N2CCN(c3ccccc3)CC2)C(=O)c2ccccc2C1=O)c1ccccc1`, the AC50 was 15 µM.

In the case of `O=C1C(NS(=O)(=O)c2cccs2)=C(N2CCCCC2)C(=O)c2ccccc21`, the AC50 is reported as 21.7 µM.

In the case of `CC(=O)N(C)C1=C(N2CCCCC2)C(=O)c2ccccc2C1=O`, the AC50 is reported as 0.7 µM.

With `O=C(NC1=C(c2ccc(Oc3ccccc3)cc2)C(=O)c2ccccc2C1=O)c1ccccc1` the AC50 was > 70 µM (inactive).

`O=C(NC1=C(Cl)C(=O)c2ccccc2C1=O)c1ccccc1` showed an AC50 of 0.854 µM.

With `O=C1C(NS(=O)(=O)c2ccc(Br)cc2)=C(c2ccccc2)C(=O)c2ccccc21` the AC50 was 24 µM.

`C=CCNC1=C(Nc2ccccc2)C(=O)c2ccccc2C1=O` showed an AC50 of 12.4 µM.

For `O=C1C(NS(=O)(=O)c2ccc(Br)cc2)=C(N2CCOCC2)C(=O)c2ccccc21`, the AC50 was 6.87 µM.

Molecule `C=C1C(=O)OC2C1CC/C(C)=C\CCC1(C)OC21` (stereo not drawn) has an AC50 of 4.91 µM.

For `O=C(NC1=C(c2ccc(OC(F)(F)F)cc2)C(=O)c2ccccc2C1=O)c1ccc(Br)cc1`, the AC50 was 20.5 µM.

`O=C(NC1=C(c2ccccc2)C(=O)c2ccccc2C1=O)c1ccc(Br)cc1` showed an AC50 of 12.3 µM.

`COC1=C(NS(=O)(=O)c2ccccc2)C(=O)c2ccccc2C1=O` showed an AC50 of 6.65 µM.

With `NC1=C(c2ccc(OC(F)(F)F)cc2)C(=O)c2ccccc2C1=O` the AC50 was 16.3 µM.

`O=C1C(Nc2ccccc2)=C(N2CCN(c3ccccc3)CC2)C(=O)c2ccccc21` was tested, and the AC50 was 8.06 µM.

`CN1CCN(C2=C(NC(=O)c3ccc(Br)cc3)C(=O)c3ccccc3C2=O)CC1` gave an AC50 of 0.921 µM.

Molecule `CC(=O)NC1=C(c2ccc3c(c2)oc2ccccc23)C(=O)c2ccccc2C1=O` has an AC50 of 1.59 µM.

In the case of `CN1CCN(C2=C(Nc3ccccc3)C(=O)c3ccccc3C2=O)CC1`, the AC50 is reported as 4.78 µM.

For `COc1ccc(C2=C(N)C(=O)c3ccccc3C2=O)cc1`, the AC50 was 25.1 µM.

`CC(=O)NC1=C(c2ccc(Oc3ccccc3)cc2)C(=O)c2ccccc2C1=O` showed an AC50 of 14.8 µM.

In the case of `C=CCNC1=C(N2CCSCC2)C(=O)c2ccccc2C1=O`, the AC50 is reported as 2.81 µM.

`O=C1C(NS(=O)(=O)c2ccc(Br)cc2)=C(c2ccc(OC(F)(F)F)cc2)C(=O)c2ccccc21` was tested, and the AC50 was 12 µM.

`O=C1C(NS(=O)(=O)c2ccc(Br)s2)=C(N2CCCCC2)C(=O)c2ccccc21` gave an AC50 of 19.3 µM.

`COc1ccc(S(=O)(=O)N(C(C)=O)c2ccc(OC(C)=O)c3ccccc23)cc1[N+](=O)[O-]` showed an AC50 of 6.67 µM.

With `COc1ccc(C2=C(NC(=O)c3ccc(OC)cc3-c3cccc(OC)c3)C(=O)c3ccccc3C2=O)cc1` the AC50 was > 70 µM (inactive).

For `CN1CCN(C2=C(NS(=O)(=O)c3cccs3)C(=O)c3ccccc3C2=O)CC1`, the AC50 was 2.06 µM.

With `COc1cccc(-c2cc(C(=O)NC3=C(Cl)C(=O)c4ccccc4C3=O)ccc2OC)c1` the AC50 was 3.3 µM.

`CCN(CC)CCCNC1=C(N(C)C(C)=O)C(=O)c2ccccc2C1=O` gave an AC50 of 0.188 µM.

Molecule `O=C1C(NS(=O)(=O)c2ccc(Br)s2)=C(N2CCOCC2)C(=O)c2ccccc21` has an AC50 of 19.9 µM.

For `CN1CCN(C2=C(NS(=O)(=O)c3ccc(Br)s3)C(=O)c3ccccc3C2=O)CC1`, the AC50 was 2.57 µM.

Work on `O=C(NC1=C(c2ccc(OC(F)(F)F)cc2)C(=O)c2ccccc2C1=O)c1ccco1` yielded an AC50 of 21 µM.

`NC1=C(NC(=O)c2ccccc2)C(=O)c2ccccc2C1=O` gave an AC50 of 4.37 µM.

Molecule `O=C(NC1=C(N2CCOCC2)C(=O)c2ccccc2C1=O)c1ccccc1` has an AC50 of 6 µM.

In the case of `O=C1C(NS(=O)(=O)c2ccccc2)=C(N2CCCCC2)C(=O)c2ccccc21`, the AC50 is reported as 28.3 µM.

`C=CCNC1=C(N2CCCCC2)C(=O)c2ccccc2C1=O` gave an AC50 of 0.538 µM.

For `C=CCNC1=C(NCCCN2CCOCC2)C(=O)c2ccccc2C1=O`, the AC50 was 7.39 µM.

Work on `CCN1CCN(C2=C(NS(=O)(=O)c3ccc(Br)s3)C(=O)c3ccccc3C2=O)CC1` yielded an AC50 of 4.1 µM.

In the case of `C=CCNC1=C(N(C)C(C)=O)C(=O)c2ccccc2C1=O`, the AC50 is reported as 0.107 µM.

For `O=C1C(Nc2ccccc2)=C(NS(=O)(=O)c2ccccc2[N+](=O)[O-])C(=O)c2ccccc21`, the AC50 was 29 µM.

`Cc1nc2ccccc2n1/N=C/c1ccc([N+](=O)[O-])s1` gave an AC50 of 1.86 µM.

`O=C(NC1=C(c2ccccc2)C(=O)c2ccccc2C1=O)c1ccco1` gave an AC50 of 8.11 µM.

In the case of `COc1ccc(C2=C(NC(=O)c3ccc4ccccc4c3)C(=O)c3ccccc3C2=O)cc1`, the AC50 is reported as > 70 µM (inactive).

With `CCN1CCN(C2=C(NS(=O)(=O)c3cccs3)C(=O)c3ccccc3C2=O)CC1` the AC50 was 1.73 µM.

`CC(=O)N(C)C1=C(N2CCOCC2)C(=O)c2ccccc2C1=O` gave an AC50 of 1.89 µM.

Work on `COc1ccc(C2=C(NC(=O)c3cccc(Cl)c3)C(=O)c3ccccc3C2=O)cc1` yielded an AC50 of 19.9 µM.

`CC(=O)N(C)C1=C(N2CCN(C)CC2)C(=O)c2ccccc2C1=O` showed an AC50 of 0.372 µM.

For `O=C1C=C(Nc2ccccc2)C(=O)c2ccccc21`, the AC50 was 4.07 µM.

Work on `NC1=C(c2ccccc2)C(=O)c2ccccc2C1=O` yielded an AC50 of 7.61 µM.

`O=C(NC1=C(N2CCSCC2)C(=O)c2ccccc2C1=O)c1ccc(Br)cc1` was tested, and the AC50 was 8.75 µM.

With `C=CCNC1=C(Cl)C(=O)c2ccccc2C1=O` the AC50 was 1.67 µM and 2.18 µM.

`CCN1CCN(C2=C(NC(=O)c3ccccc3)C(=O)c3ccccc3C2=O)CC1` gave an AC50 of 0.582 µM.

With `O=C(NC1=C(N2CCCCC2)C(=O)c2ccccc2C1=O)c1ccc(Br)cc1` the AC50 was 36.2 µM.

Molecule `NC1=CC(=O)c2ccccc2C1=O` has an AC50 of 1.41 µM.

With `COc1ccc(C(=O)NC2=C(c3ccccc3)C(=O)c3ccccc3C2=O)cc1` the AC50 was 10.9 µM.

`CN1CCN(C2=C(NC(=O)c3ccccc3)C(=O)c3ccccc3C2=O)CC1` was tested, and the AC50 was 0.508 µM.

For `C=CCNC1=C(N2CCN(CC)CC2)C(=O)c2ccccc2C1=O`, the AC50 was 4.12 µM.

Molecule `Cc1ccc(C(=O)NC2=C(c3ccccc3)C(=O)c3ccccc3C2=O)o1` has an AC50 of 4.8 µM.

`O=C1C(NS(=O)(=O)c2cccs2)=C(N2CCOCC2)C(=O)c2ccccc21` showed an AC50 of 9.86 µM.

Molecule `CCN(CC)CCCNC1=C(Nc2ccccc2)C(=O)c2ccccc2C1=O` has an AC50 of 2.38 µM.

In the case of `CCN1CCN(C2=C(N(C)C(C)=O)C(=O)c3ccccc3C2=O)CC1`, the AC50 is reported as 0.367 µM.

In the case of `C=CCNC1=C(NS(=O)(=O)c2cccs2)C(=O)c2ccccc2C1=O`, the AC50 is reported as 12 µM.

`CCN1c2ccccc2NC2N=C(OC)C(c3ccccc3)C21` (stereo not drawn) gave an AC50 of 2.5 µM.
